ChEMBL document CHEMBL1125894, “Dual-action cephalosporins: cephalosporin 3'-quaternary ammonium quinolones” (1991)
Values after ≈ are worked out from the molar mass of the structure shown.

What was measured:
Streptococcus pyogenes [1] = assay: In vivo activity in murine against Streptococcus pyogenes 4 infection after sc administration.; format: functional
Outline: (§1)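 Mouse protection test in CD1 Swiss albino mice (18–20 g). Mice were infected intraperitoneally with 0.5 mL of a diluted bacterial suspension, then treated within 5 min with one 1.0 mL subcutaneous dose at the dorsal base of the neck. Doses ranged from 0.05 to 250 mg/kg, with six mice per group. ED50 was calculated by the Reed–Muench method.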

Pseudomonas aeruginosa [2] = assay: In vitro antibacterial activity against Pseudomonas aeruginosa 5712; format: functional
Outline: (§2)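 Serial 2-fold dilutions in the NCCLS broth microdilution method for aerobic nonfastidious organisms, with an 18-h incubation. The value is reported as the minimum inhibitory concentration (MIC).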

[3] = target: T1, Penicillin-binding protein 1A (Escherichia coli K-12) (UniProt P02918); assay: Concentration required for 90% inhibition against 90 kDa penicillin-binding protein 1a binding using [14C]-Pen G as the radioligand.
T1 sequence (whole entry): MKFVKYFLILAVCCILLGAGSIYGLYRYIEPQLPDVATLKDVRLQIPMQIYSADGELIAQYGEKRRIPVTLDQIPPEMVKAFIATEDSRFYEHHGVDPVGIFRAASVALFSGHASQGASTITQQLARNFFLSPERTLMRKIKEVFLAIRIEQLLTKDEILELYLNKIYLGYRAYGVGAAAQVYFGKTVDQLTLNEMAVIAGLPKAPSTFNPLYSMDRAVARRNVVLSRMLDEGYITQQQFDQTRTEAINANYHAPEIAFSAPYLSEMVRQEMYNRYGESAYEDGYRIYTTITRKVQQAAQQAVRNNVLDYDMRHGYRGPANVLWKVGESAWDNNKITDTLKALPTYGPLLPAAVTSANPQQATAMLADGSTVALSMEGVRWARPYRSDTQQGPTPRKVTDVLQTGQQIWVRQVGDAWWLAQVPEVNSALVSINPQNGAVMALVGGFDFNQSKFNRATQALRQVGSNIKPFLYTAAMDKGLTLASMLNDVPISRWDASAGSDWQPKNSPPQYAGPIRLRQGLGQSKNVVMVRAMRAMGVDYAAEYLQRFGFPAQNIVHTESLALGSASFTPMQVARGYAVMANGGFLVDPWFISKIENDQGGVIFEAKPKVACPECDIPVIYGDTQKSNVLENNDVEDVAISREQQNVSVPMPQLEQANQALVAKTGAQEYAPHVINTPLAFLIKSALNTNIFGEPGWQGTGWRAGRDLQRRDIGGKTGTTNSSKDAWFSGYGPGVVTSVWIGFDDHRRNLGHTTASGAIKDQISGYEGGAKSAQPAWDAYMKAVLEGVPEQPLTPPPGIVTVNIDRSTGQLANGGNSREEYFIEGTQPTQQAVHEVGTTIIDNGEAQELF
Outline: (§3)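 Solubilized membranes from sonicated E. coli DC-0 were used. PBP binding was measured as inhibition of [14C]penicillin G binding to each PBP.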

Escherichia coli [4] = assay: Concentration required for 90% inhibition against 60 kDa penicillin-binding protein 3 binding using [14C]-Pen G as the radioligand.; outline: as §3
Enterobacter cloacae [5] = assay: In vitro antibacterial activity against Enterobacter cloacae 5699; format: functional; outline: as §2
Escherichia coli [6] = assay: In vitro antibacterial activity against Escherichia coli 257; format: functional; outline: as §2
Streptococcus pneumoniae [7] = assay: In vitro antibacterial activity against Streptococcus pneumoniae 6301; format: functional
Outline: (§4)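 Broth macrodilution with serial 2-fold dilutions in cation-supplemented Mueller-Hinton broth containing 10% goat serum. The value is reported as the MIC.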

Streptococcus pyogenes [8] = assay: In vitro antibacterial activity against Streptococcus pyogenes 4; format: functional; outline: as §4
Staphylococcus aureus [9] = assay: In vitro antibacterial activity against Staphylococcus aureus Smith(MS); format: functional
Outline: (§5)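 Staphylococci were tested by the standard agar dilution procedure using serial 2-fold dilutions of agent. The value is reported as the MIC.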

[10] = target: T2, Penicillin-binding protein 1B (Escherichia coli K-12) (UniProt P02919); assay: Concentration required for 90% inhibition against 90 kDa penicillin-binding protein 1b binding using [14C]-Pen G as the radioligand.; outline: as §3
T2 sequence (whole entry): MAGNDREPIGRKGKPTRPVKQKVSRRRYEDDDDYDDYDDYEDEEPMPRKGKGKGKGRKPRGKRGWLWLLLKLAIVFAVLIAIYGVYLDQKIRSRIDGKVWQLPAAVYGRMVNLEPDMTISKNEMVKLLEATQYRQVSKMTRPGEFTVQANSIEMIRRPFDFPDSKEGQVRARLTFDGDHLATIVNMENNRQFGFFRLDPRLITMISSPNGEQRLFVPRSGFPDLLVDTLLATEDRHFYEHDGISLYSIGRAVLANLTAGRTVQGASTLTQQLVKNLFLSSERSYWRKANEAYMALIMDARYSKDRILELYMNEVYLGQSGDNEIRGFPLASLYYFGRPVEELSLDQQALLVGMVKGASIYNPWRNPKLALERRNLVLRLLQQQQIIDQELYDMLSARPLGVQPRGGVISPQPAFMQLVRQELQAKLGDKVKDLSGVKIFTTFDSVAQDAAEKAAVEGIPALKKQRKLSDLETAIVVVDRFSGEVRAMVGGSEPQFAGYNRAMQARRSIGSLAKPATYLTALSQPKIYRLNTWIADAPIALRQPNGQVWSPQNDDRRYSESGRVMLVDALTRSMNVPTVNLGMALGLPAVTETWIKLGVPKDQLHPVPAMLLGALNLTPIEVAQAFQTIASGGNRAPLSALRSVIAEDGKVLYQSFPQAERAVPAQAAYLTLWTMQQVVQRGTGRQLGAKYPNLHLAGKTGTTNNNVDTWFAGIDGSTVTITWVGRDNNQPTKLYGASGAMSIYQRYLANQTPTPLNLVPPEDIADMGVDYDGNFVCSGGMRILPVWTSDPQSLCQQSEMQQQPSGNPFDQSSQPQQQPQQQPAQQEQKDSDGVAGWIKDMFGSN

Serratia marcescens [11] = assay: In vivo activity in murine against Serratia marcescens SM infection after sc administration.; format: functional; outline: as §1
[12] = target: T3, Peptidoglycan D,D-transpeptidase MrdA (Escherichia coli K-12) (UniProt P0AD65); assay: Concentration required for 90% inhibition against 66 kDa penicillin-binding protein 2 binding using [14C]-Pen G as the radioligand.; outline: as §3
T3 sequence (whole entry): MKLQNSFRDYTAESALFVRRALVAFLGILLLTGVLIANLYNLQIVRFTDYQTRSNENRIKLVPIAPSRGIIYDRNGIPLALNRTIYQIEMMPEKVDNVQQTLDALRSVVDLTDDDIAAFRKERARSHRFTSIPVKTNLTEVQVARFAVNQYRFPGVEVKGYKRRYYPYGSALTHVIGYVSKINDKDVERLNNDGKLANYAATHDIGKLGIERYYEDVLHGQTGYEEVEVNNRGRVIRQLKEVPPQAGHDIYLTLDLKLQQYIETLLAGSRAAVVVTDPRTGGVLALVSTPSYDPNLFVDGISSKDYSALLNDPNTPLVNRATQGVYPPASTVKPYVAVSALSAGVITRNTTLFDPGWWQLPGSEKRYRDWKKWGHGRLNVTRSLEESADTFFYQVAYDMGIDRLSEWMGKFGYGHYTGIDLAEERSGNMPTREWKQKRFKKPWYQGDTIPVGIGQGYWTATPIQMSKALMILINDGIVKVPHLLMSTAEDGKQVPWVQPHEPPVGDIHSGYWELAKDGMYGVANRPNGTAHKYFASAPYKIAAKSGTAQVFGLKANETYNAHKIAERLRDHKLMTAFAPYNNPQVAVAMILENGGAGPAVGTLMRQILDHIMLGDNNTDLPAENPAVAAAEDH

Klebsiella pneumoniae = assay: In vitro antibacterial activity against Klebsiella pneumoniae A; format: functional; outline: as §2
Streptococcus pneumoniae [13] = assay: In vivo activity in murine against Streptococcus pneumoniae 6301 infection after sc administration.; format: functional; outline: as §1
Serratia marcescens [14] = assay: In vitro antibacterial activity against Serratia marcescens SM; format: functional; outline: as §2
Pseudomonas aeruginosa [15] = assay: In vivo activity in murine against Pseudomonas aeruginosa 5712 infection after sc administration.; format: functional; conditions: Pseudomonas aeruginosa, sc; read-out: ED50
Outline: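 Mouse protection test in CD1 Swiss albino mice (18–20 g) infected intraperitoneally with 0.5 mL of diluted P. aeruginosa suspension. Mice received 1.0 mL subcutaneously at the neck base within 5 min of infection and a second treatment 3 h after infection. Doses ranged from 0.05 to 250 mg/kg, with six mice per group. ED50 was calculated by the Reed–Muench method.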

Escherichia coli [16] = assay: In vivo activity in murine against Escherichia coli 257 infection after sc administration.; format: functional; conditions: Escherichia coli, sc; read-out: ED50; outline: as §1
Enterobacter cloacae [17] = assay: In vitro antibacterial activity against Enterobacter cloacae P99; format: functional; outline: as §2
Staphylococcus aureus [18] = assay: In vitro antibacterial activity against Staphylococcus aureus 95(MR); format: functional; outline: as §5
Citrobacter freundii = assay: In vitro antibacterial activity against Citrobacter freundii BS 16; format: functional; outline: as §2
Escherichia coli [19] = assay: Antibacterial activity against Escherichia coli DC-O; format: functional; outline: as §2

MIC (Pseudomonas aeruginosa [2]) [µg/mL]	Concentration [3] [µg/mL]	Concentration (Escherichia coli [4]) [µg/mL]	MIC (Enterobacter cloacae [5]) [µg/mL]	MIC (Escherichia coli [6]) [µg/mL]	MIC (Streptococcus pneumoniae [7]) [µg/mL]	MIC (Streptococcus pyogenes [8]) [µg/mL]	MIC (Staphylococcus aureus [9]) [µg/mL]	Concentration [10] [µg/mL]	Concentration [12] [µg/mL]	MIC (Klebsiella pneumoniae) [µg/mL]	MIC (Serratia marcescens [14]) [µg/mL]	MIC (Enterobacter cloacae [17]) [µg/mL]	MIC (Staphylococcus aureus [18]) [µg/mL]	MIC (Citrobacter freundii) [µg/mL]	MIC (Escherichia coli [19]) [µg/mL]	SMILES	also measured
32 (≈ 41.8 µM)	> 100	0.1	0.5 (≈ 0.654 µM)	0.125 (≈ 0.163 µM)	0.063 (≈ 0.0824 µM)	0.125 (≈ 0.163 µM)	4 (≈ 5.23 µM)	> 100	100	0.5 (≈ 0.654 µM)	1 (≈ 1.31 µM)	0.5 (≈ 0.654 µM)	4 (≈ 5.23 µM)	2 (≈ 2.62 µM)	0.2 (≈ 0.262 µM)	CO/N=C(\C(=O)N[C@@H]1C(=O)N2C(C(=O)[O-])=C(C[N+]3(C)CCN(c4c(F)cc5c(=O)c(C(=O)O)cn(CCF)c5c4F)CC3)CS[C@H]12)c1csc(N)n1	ED50 (Streptococcus pyogenes [1]): < 5 mg/kg; ED50 (Serratia marcescens [11]): 10 mg/kg; ED50 (Streptococcus pneumoniae [13]): 12 mg/kg; ED50 (Pseudomonas aeruginosa [15]): > 250 mg/kg; ED50 (Escherichia coli [16]): < 0.5 mg/kg
64 (≈ 87.8 µM)	–	–	1 (≈ 1.37 µM)	0.5 (≈ 0.686 µM)	0.063 (≈ 0.0864 µM)	0.125 (≈ 0.172 µM)	2 (≈ 2.74 µM)	–	–	1 (≈ 1.37 µM)	1 (≈ 1.37 µM)	1 (≈ 1.37 µM)	4 (≈ 5.49 µM)	4 (≈ 5.49 µM)	–	CCn1cc(C(=O)O)c(=O)c2cc(F)c(N3CC[N+](C)(CC4=C(C(=O)[O-])N5C(=O)[C@@H](NC(=O)/C(=N\OC)c6csc(N)n6)[C@H]5SC4)CC3)cc21	–
32 (≈ 44.7 µM)	10	2	0.5 (≈ 0.699 µM)	0.5 (≈ 0.699 µM)	0.25 (≈ 0.349 µM)	0.063 (≈ 0.088 µM)	0.5 (≈ 0.699 µM)	100	> 100	0.5 (≈ 0.699 µM)	2 (≈ 2.79 µM)	0.5 (≈ 0.699 µM)	1 (≈ 1.4 µM)	2 (≈ 2.79 µM)	8 (≈ 11.2 µM)	C[N+]1(CC2=C(C(=O)[O-])N3C(=O)[C@@H](NC(=O)COc4ccccc4)[C@H]3SC2)CCN(c2c(F)cc3c(=O)c(C(=O)O)cn(CCF)c3c2F)CC1	–
128 (≈ 210 µM)	–	–	4 (≈ 6.56 µM)	2 (≈ 3.28 µM)	16 (≈ 26.2 µM)	8 (≈ 13.1 µM)	4 (≈ 6.56 µM)	–	–	2 (≈ 3.28 µM)	8 (≈ 13.1 µM)	0.5 (≈ 0.82 µM)	1 (≈ 1.64 µM)	16 (≈ 26.2 µM)	–	C[N+]1(CC2=C(C(=O)[O-])N3C(=O)[C@@H](NC=O)[C@H]3SC2)CCN(c2c(F)cc3c(=O)c(C(=O)O)cn(CCF)c3c2F)CC1	–
